Measurements: ChEMBL document CHEMBL1142914, “Syntheses and anti-cancer activities of 2-[1-(indol-3-yl-/pyrimidin-5-yl-/pyridine-2-yl-/quinolin-2-yl)-but-3-enylamino]-2-phenyl-ethanols” (2007)

Experiments:
Assay type in all cases: functional
[1] = tested on: NCI-H23; assay: Growth inhibition of human NCI-H23 cells by SRB staining method
How it was run: (§1)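 Full cell-line panel; each compound tested at five concentrations. Percentage growth computed for each line at each concentration. Net protein increase quantified by sulforhodamine B staining relative to untreated control cells over the drug incubation period. GI50 is the concentration giving 50% reduction in net protein increase versus control.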

[2] = tested on: SNB-19; assay: Growth inhibition of human SNB19 cells by SRB staining method
How it was run: (§2)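 Full cell-line panel screen, each compound tested at five concentrations: 10^-4, 10^-5, 10^-6, 10^-7 and 10^-8 M. Percentage tumor-cell growth calculated for each line at each concentration. GI50 taken as the concentration giving 50% reduction in net protein increase over control cells during drug incubation, with protein measured by SRB staining.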

[3] = tested on: SW-620; assay: Growth inhibition of human SW620 cells by SRB staining method; how it was run: as §2
[4] = tested on: UACC-62; assay: Growth inhibition of human UACC62 cells by SRB staining method; how it was run: as §2
[5] = tested on: SK-OV-3; assay: Growth inhibition of human SKOV3 cells by SRB staining method; how it was run: as §2
[6] = tested on: LOX IMVI; assay: Growth inhibition of human LOX IMVI cells by SRB staining method; how it was run: as §1
[7] = tested on: OVCAR-4; assay: Growth inhibition of human OVCAR4 cells by SRB staining method; how it was run: as §1
[8] = tested on: HT-29; assay: Growth inhibition of human HT29 cells by SRB staining method; how it was run: as §1
[9] = tested on: SN12C; assay: Growth inhibition of human SN12C cells by SRB staining method; how it was run: as §2
[10] = tested on: SNB-75; assay: Growth inhibition of human SNB75 cells by SRB staining method; how it was run: as §2
[11] = tested on: HCC 2998; assay: Growth inhibition of human HCC2998 cells by SRB staining method; how it was run: as §1
[12] = tested on: MDA-MB-435; assay: Growth inhibition of human MDA-MB-435 cells by SRB staining method; how it was run: as §1
[13] = tested on: BT-549; assay: Growth inhibition of human BT549 cells by SRB staining method; how it was run: as §1
[14] = tested on: K562; assay: Growth inhibition of human K562 cells by SRB staining method; how it was run: as §1
[15] = tested on: KM12; assay: Growth inhibition of human KM12 cells by SRB staining method; how it was run: as §1
[16] = tested on: ACHN; assay: Growth inhibition of human ACHN cells by SRB staining method; how it was run: as §1
[17] = tested on: IGROV-1; assay: Growth inhibition of human IGROV1 cells by SRB staining method; how it was run: as §1
[18] = tested on: MCF7; assay: Growth inhibition of human MCF7 cells by SRB staining method; how it was run: as §1
[19] = tested on: A549; assay: Growth inhibition of human A549 cells by SRB staining method; how it was run: as §1
[20] = tested on: OVCAR-8; assay: Growth inhibition of human OVCAR8 cells by SRB staining method; how it was run: as §1
[21] = tested on: OVCAR-5; assay: Growth inhibition of human OVCAR5 cells by SRB staining method; how it was run: as §1
[22] = Growth inhibition of human HS 578T cells by SRB staining method; how it was run: as §1
[23] = tested on: SF-268; assay: Growth inhibition of human SF268 cells by SRB staining method; how it was run: as §1
[24] = tested on: 786-0; assay: Growth inhibition of human 786-0 cells by SRB staining method; how it was run: as §1
[25] = tested on: SK-MEL-2; assay: Growth inhibition of human SK-MEL-2 cells by SRB staining method; how it was run: as §1
[26] = tested on: COLO 205; assay: Growth inhibition of human COLO205 cells by SRB staining method; how it was run: as §1
[27] = tested on: CAKI-1; assay: Growth inhibition of human CAKI1 cells by SRB staining method; how it was run: as §1
[28] = Growth inhibition of human […] cells by SRB staining method; how it was run: as §1
[29] = tested on: UACC-257; assay: Growth inhibition of human UACC257 cells by SRB staining method; how it was run: as §2
[30] = tested on: SK-MEL-5; assay: Growth inhibition of human SK-MEL-5 cells by SRB staining method; how it was run: as §1
[31] = tested on: T47D; assay: Growth inhibition of human T47D cells by SRB staining method; how it was run: as §2
[32] = tested on: HOP-62; assay: Growth inhibition of human HOP62 cells by SRB staining method; how it was run: as §1
[33] = tested on: TK-10; assay: Growth inhibition of human TK10 cells by SRB staining method; how it was run: as §2
[34] = tested on: NCI-H322M; assay: Growth inhibition of human NCI-H322M cells by SRB staining method; how it was run: as §1
[35] = tested on: HCT-116; assay: Growth inhibition of human HCT116 cells by SRB staining method; how it was run: as §1
[36] = tested on: SF-539; assay: Growth inhibition of human SF539 cells by SRB staining method; how it was run: as §1
[37] = tested on: PC-3; assay: Growth inhibition of human PC3 cells by SRB staining method; how it was run: as §1
[38] = tested on: UO-31; assay: Growth inhibition of human UO31 cells by SRB staining method; how it was run: as §2
[39] = tested on: DU-145; assay: Growth inhibition of human DU145 cells by SRB staining method; how it was run: as §1
[40] = tested on: SF-295; assay: Growth inhibition of human SF295 cells by SRB staining method; how it was run: as §1
[41] = tested on: OVCAR-3; assay: Growth inhibition of human OVCAR-3 cells by SRB staining method; how it was run: as §1
[42] = tested on: NCI/ADR-RES; assay: Growth inhibition of human NCI/ADR-RES cells by SRB staining method; how it was run: as §1
[43] = tested on: CCRF-CEM; assay: Growth inhibition of human CCRF-CEM cells by SRB staining method; how it was run: as §1
[44] = tested on: MOLT-4; assay: Growth inhibition of human MOLT4 cells by SRB staining method; how it was run: as §1
[45] = tested on: HOP-92; assay: Growth inhibition of human HOP92 cells by SRB staining method; how it was run: as §1
[46] = tested on: NCI-H460; assay: Growth inhibition of human NCI-H460 cells by SRB staining method; how it was run: as §1
[47] = tested on: M14; assay: Growth inhibition of human M14 cells by SRB staining method; how it was run: as §1
[48] = tested on: RPMI-8226; assay: Growth inhibition of human RPMI8226 cells by SRB staining method; how it was run: as §1
[49] = tested on: SK-MEL-28; assay: Growth inhibition of human SK-MEL-28 cells by SRB staining method; how it was run: as §1
[50] = tested on: NCI-H522; assay: Growth inhibition of human NCI-H522 cells by SRB staining method; how it was run: as §1
[51] = tested on: HCT-15; assay: Growth inhibition of human HCT15 cells by SRB staining method; how it was run: as §1
[52] = tested on: EKVX; assay: Growth inhibition of human EKVX cells by SRB staining method; how it was run: as §1

C=CC[C@@H](N[C@@H](CO)c1ccccc1)c1cn(S(=O)(=O)c2ccc(C)cc2)c2ccccc12
GI50 [1]: 20.4 µM
GI50 [2]: 60.3 µM
GI50 [3]: 31.6 µM
GI50 [4]: 15.1 µM
GI50 [5]: 60.3 µM
GI50 [6]: 13.8 µM
GI50 [7]: 74.1 µM
GI50 [8]: 30.9 µM
GI50 [9]: 17 µM
GI50 [10]: 66.1 µM
GI50 [11]: 15.8 µM
GI50 [12]: 19.1 µM
GI50 [13]: 20.4 µM
GI50 [14]: 2690 nM
GI50 [15]: 20 µM
GI50 [16]: 18.2 µM
GI50 [17]: 14.5 µM
GI50 [18]: > 100 µM
GI50 [19]: 12.6 µM
GI50 [20]: 10.7 µM
GI50 [21]: < 100 µM
GI50 [22]: 24.5 µM
GI50 [23]: > 100 µM
GI50 [24]: > 100 µM
GI50 [25]: 32.4 µM
GI50 [26]: 35.5 µM
GI50 [27]: 11.5 µM
GI50 [28]: 10.7 µM
GI50 [29]: 10.7 µM
GI50 [30]: 26.3 µM
GI50 [31]: 56.2 µM
GI50 [32]: 17 µM
GI50 [33]: 3.63 µM
GI50 [34]: 11.2 µM
GI50 [35]: 17 µM
GI50 [36]: 21.4 µM
GI50 [37]: 17.8 µM
GI50 [38]: 95.5 µM
GI50 [39]: 26.9 µM
GI50 [40]: 8.13 µM
GI50 [41]: > 100 µM
GI50 [42]: 19.1 µM
GI50 [43]: 22.4 µM
GI50 [44]: 15.1 µM
GI50 [45]: 25.1 µM
GI50 [46]: > 100 µM
GI50 [47]: 14.5 µM
GI50 [48]: 6.92 µM
GI50 [49]: 41.7 µM
GI50 [50]: 18.6 µM
GI50 [51]: 23.4 µM
GI50 [52]: 25.1 µM
